# In ChEMBL document CHEMBL2169869, “Assay and inhibition of diacylglycerol lipase activity” (Bioorg Med Chem Lett, 2012):
# Key:
# [1] = molecular target: T1, Monoglyceride lipase (Homo sapiens) (UniProt Q99685); experiment: Inhibition of human N-terminal histidine tagged full length MAGL expressed in Escherichia coli at 10 uM by coumarin ester substrate fluorescence assay
# T1 sequence (whole entry): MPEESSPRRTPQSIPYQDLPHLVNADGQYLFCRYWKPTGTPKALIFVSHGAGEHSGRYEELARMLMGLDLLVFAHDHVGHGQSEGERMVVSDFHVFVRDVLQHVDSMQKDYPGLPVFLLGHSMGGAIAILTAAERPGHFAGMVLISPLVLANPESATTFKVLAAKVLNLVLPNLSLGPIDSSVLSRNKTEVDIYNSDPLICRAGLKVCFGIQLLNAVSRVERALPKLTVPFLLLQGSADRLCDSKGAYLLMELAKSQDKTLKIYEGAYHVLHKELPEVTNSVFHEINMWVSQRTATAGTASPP
# Bacteria = experiment: Inhibition of bacterial lipoprotein lipase at 10 uM by FRET assay
# [2] = molecular target: T2, Diacylglycerol lipase-alpha (Homo sapiens) (UniProt Q9Y4D2); experiment: Inhibition of human DAGLalpha expressed in HEK293T cell membrane using [14C]SAG substrate at 10 uM in detergent free solution by […]; type: cell-based; settings: HEK-293T
# T2 sequence (whole entry): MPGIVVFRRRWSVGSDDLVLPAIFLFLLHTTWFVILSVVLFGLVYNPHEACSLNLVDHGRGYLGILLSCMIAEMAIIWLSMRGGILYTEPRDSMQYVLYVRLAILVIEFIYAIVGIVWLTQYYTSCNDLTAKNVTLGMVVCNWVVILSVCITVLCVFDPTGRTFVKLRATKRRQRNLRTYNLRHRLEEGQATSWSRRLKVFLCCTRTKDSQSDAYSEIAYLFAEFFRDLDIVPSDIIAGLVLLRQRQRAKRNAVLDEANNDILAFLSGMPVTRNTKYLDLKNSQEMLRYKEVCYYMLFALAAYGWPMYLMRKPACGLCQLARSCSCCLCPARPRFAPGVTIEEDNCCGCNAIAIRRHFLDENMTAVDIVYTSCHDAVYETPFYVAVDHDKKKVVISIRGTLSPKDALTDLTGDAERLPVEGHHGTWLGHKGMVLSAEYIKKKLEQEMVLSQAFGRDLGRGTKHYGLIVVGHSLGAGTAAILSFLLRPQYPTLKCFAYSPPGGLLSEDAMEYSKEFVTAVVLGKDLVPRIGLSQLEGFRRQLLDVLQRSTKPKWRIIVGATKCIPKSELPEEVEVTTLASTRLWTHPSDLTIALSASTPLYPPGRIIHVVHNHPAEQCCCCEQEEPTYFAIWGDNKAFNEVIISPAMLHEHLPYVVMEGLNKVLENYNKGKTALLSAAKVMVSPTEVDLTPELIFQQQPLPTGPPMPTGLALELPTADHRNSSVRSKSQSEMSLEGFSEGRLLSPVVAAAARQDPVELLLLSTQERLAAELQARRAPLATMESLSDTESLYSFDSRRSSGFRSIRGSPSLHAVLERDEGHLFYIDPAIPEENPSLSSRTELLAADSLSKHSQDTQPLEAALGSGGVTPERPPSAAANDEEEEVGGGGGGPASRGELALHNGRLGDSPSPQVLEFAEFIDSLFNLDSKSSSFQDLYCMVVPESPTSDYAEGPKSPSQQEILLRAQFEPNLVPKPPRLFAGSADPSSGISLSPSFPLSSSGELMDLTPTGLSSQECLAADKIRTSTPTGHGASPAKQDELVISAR
# [3] = molecular target: T3, Diacylglycerol lipase-alpha (Mus musculus) (UniProt Q6WQJ1); experiment: Inhibition of mouse DAGLalpha expressed in HEK293T cell membrane using [14C]SAG substrate at 100 nM by scintillation counting based radio-TLC assay; type: cell membranes; settings: HEK-293T
# T3 sequence (whole entry): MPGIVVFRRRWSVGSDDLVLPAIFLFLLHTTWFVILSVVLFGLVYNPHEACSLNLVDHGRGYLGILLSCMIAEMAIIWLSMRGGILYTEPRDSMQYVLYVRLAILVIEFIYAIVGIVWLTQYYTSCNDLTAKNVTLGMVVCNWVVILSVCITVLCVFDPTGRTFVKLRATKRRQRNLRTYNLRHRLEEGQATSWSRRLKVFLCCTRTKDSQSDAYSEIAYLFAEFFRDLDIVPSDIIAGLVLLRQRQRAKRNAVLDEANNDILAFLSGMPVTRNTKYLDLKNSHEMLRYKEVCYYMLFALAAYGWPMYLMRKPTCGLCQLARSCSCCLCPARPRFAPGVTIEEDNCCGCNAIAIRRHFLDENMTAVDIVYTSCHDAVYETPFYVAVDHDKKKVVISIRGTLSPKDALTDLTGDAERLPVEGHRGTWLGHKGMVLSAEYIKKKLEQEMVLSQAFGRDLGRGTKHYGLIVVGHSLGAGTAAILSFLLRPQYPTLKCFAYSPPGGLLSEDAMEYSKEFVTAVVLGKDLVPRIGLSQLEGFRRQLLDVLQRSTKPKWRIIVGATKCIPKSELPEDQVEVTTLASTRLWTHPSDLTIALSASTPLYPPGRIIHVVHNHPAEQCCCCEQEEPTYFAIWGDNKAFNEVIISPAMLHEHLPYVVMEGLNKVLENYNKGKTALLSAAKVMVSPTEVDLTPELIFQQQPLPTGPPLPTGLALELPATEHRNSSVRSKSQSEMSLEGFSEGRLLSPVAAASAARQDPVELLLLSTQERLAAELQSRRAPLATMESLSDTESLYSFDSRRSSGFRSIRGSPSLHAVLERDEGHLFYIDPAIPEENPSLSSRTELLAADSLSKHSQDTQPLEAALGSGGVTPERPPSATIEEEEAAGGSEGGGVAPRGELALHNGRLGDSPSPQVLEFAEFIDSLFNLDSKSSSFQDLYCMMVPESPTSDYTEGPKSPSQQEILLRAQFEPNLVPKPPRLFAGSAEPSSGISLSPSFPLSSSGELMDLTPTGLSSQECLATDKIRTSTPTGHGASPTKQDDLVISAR
# Outline: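 mDAGLα radio-TLC using 8.8 μg membrane protein in 50 mM Tris pH 7.4 with 10 mM CaCl2. Inhibitor tested at 10 nM–10 μM, preincubated 15 min at 37 °C. [14C]SAG 20 μM final for 20 min at 37 °C. CHCl3/MeOH quench, silica TLC, phosphorimaging. Activity = labelled 2-AG+AA over total label. n=1–2.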
# [4] = molecular target: T2, Diacylglycerol lipase-alpha (Homo sapiens); experiment: Inhibition of human DAGLalpha expressed in HEK293T cell membrane using [14C]SAG substrate at 10 uM in presence of 0.05% Triton X-100 by scintillation counting based radio-TLC assay; type: cell membranes; settings: HEK-293T
# Outline: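 Sonicated HEK293T protein (100 μg) in 50 mM Tris pH 7.4 with 10 mM CaCl2. Inhibitor in DMSO (10% DMSO standard) preincubated 15 min at 37 °C. [14C]SAG was added to 20 μM final for 20 min at 37 °C, with Triton X-100 where the line states it. Quenched with 2:1 CHCl3/MeOH. Silica TLC in CHCl3/MeOH/NH4OH 86:14:0.75, then 12 h phosphorimaging. Activity = (2-AG+AA)/(2-AG+AA+SAG). Background-subtracted; n=1–2.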
SMILES,inhibition [1] [%],inhibition (Bacteria) [%],inhibition [2] [%],inhibition [3] [%],inhibition [4] [%]
O=C(Oc1ccc([N+](=O)[O-])cc1)N1CCC(C(O)(c2ccc3c(c2)OCO3)c2ccc3c(c2)OCO3)CC1,100,36,59,–,–
CCCCCCCCCCC[C@@H](C[C@@H]1OC(=O)[C@H]1CCCCCC)OC(=O)[C@@H](NC=O)[C@@H](C)CC,16,84,92,80,98
CCCCCCCCCCC[C@@H](C[C@@H]1OC(=O)[C@H]1CCCCCC)OC(=O)[C@@H](NC=O)[C@H](C)CC,1,61,92,61,95
CCCCCCCCCCC[C@@H](C[C@@H]1OC(=O)[C@H]1CCCCCC)OC(=O)[C@H](CC)NC=O,45,80,93,68,99
CCCCCCCCCCC[C@@H](C[C@@H]1OC(=O)[C@H]1CCCCCC)OC(=O)[C@H](NC=O)[C@@H](C)CC,42,68,90,51,86
CCCCCCCCCCC[C@@H](C[C@@H]1OC(=O)[C@H]1CCCCCC)OC(=O)[C@H](NC=O)[C@H](C)CC,39,86,90,29,78
CCCCCCCCCCC[C@@H](C[C@@H]1OC(=O)[C@H]1CCCCCC)OC(=O)[C@H](CC(C)C)NC=O [ORLISTAT],47,–,–,72,100
